Measurements published in ChEMBL document CHEMBL1221219, “Selective blockade of 2-arachidonoylglycerol hydrolysis produces cannabinoid behavioral effects” (Nat Chem Biol, 2009).
The source made the active and inactive calls.

Experiments:
[1] = target: T1, Cytosolic phospholipase A2 (Homo sapiens) (UniProt P47712); assay: Inhibition of recombinant cPLA2 4a expressed in HEK293 cells at 20 uM by radiolabeled TLC assay; type: cell-based
T1 sequence (whole entry): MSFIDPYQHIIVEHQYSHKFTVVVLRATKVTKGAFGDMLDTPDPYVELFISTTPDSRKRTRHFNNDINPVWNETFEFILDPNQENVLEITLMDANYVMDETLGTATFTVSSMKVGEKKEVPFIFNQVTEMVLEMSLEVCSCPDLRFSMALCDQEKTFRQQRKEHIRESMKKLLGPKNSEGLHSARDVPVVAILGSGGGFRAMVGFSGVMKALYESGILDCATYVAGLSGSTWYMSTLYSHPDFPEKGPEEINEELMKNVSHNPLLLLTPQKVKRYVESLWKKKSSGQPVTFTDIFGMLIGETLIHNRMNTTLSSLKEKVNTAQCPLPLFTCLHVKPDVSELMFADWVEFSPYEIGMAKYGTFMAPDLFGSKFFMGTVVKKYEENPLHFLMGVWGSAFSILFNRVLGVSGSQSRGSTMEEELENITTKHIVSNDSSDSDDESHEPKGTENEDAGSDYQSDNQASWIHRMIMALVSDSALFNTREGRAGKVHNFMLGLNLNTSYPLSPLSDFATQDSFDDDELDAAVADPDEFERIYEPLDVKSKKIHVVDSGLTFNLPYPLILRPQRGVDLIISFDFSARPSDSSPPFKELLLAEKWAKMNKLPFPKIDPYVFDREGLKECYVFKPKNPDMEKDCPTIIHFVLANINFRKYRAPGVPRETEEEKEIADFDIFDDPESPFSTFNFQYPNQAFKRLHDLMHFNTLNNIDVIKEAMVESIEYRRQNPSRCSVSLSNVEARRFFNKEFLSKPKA

Mus musculus [2] = assay: Inhibition of 2210412D01 gene in C57B1/6J mouse brain membrane at 16 mg/kg, ip after 4 hrs by competitive activity-based protein profiling-MudPIT method; type: functional, organism-based; design: dose 16 mg/kg
Procedure, shortened: (§1)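 Mice were dosed 16 mg kg^-1 i.p. or vehicle and killed at 4 h. Brain membrane proteomes were labelled with FP-biotin, avidin-enriched, trypsin-digested on bead, analysed by multidimensional LC-MS and identified by SEQUEST.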

Mus musculus [3] = assay: Inhibition of MAGL in C57B1/6J mouse brain membrane assessed as inhibition of 2-AG hydrolysis activity at 16 mg/kg, ip upto 24 hrs by competitive activity-based protein profiling method relative to control; type: functional; conditions: route intraperitoneal
Procedure, shortened: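 Male C57Bl/6J mice dosed i.p. in 4:1 v/v PEG300:Tween80, with vehicle controls; killed at set times (0.5-24 h, or 4 h). Brain membrane 2-AG hydrolysis measured by LC-MS substrate assay, and brain 2-AG measured by lipid LC-MS, relative to vehicle.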

Mus musculus [4] = assay: Antinociceptive activity against formalin-induced pain in C57B1/6J mouse assessed as paw lifting or licking during early phase (0 to 10 mins) at 40 m/kg, po administered 2 hrs before formalin challenge; type: functional, organism-based
Mus musculus [5] = assay: Change in free fatty acid level in C57B1/6J mouse brain at 16 mg/kg, ip by LC-MS; type: functional, organism-based; design: dose 16 mg/kg
Procedure, shortened: (§2)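 Mice received 16 mg kg^-1 i.p. in 4:1 PEG300:Tween80 and were killed at 0.5, 1, 2, 4, 8 and 24 h. Brain lipids, including N-acylethanolamines, MAGs, free fatty acids and arachidonic acid, were measured by LC-MS.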

Mus musculus [6] = assay: Inhibition of ABHD12 in C57B1/6J mouse brain membrane at 16 mg/kg, ip after 4 hrs by competitive activity-based protein profiling-MudPIT method; type: functional, organism-based; design: dose 16 mg/kg; procedure, shortened: as §1
Mus musculus [7] = assay: Inhibition of NTE in C57B1/6J mouse brain membrane at 16 mg/kg, ip after 4 hrs by competitive activity-based protein profiling-MudPIT method; type: functional, organism-based; design: dose 16 mg/kg
Procedure, shortened: (§3)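 After i.p. dosing in 4:1 PEG300:Tween80, male C57Bl/6J mice were killed at 4 h. Brain membrane proteomes from treated and vehicle mice were labelled with FP-biotin. Labelled proteins were enriched on avidin, digested on-bead with trypsin and analysed by multidimensional LC-MS. Proteins were identified by SEQUEST, and dosed samples were compared with vehicle.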

Mus musculus [8] = assay: Change in monoacylglycerol level in C57B1/6J mouse brain at 16 mg/kg, ip by LC-MS; type: functional, organism-based; design: dose 16 mg/kg; procedure, shortened: as §2
Mus musculus [9] = assay: Inhibition of CTHA in C57B1/6J mouse brain membrane at 16 mg/kg, ip after 4 hrs by competitive activity-based protein profiling-MudPIT method; type: functional, organism-based; design: dose 16 mg/kg; procedure, shortened: as §1
Mus musculus [10] = assay: Inhibition of LYPLA3 in C57B1/6J mouse brain membrane at 16 mg/kg, ip after 4 hrs by competitive activity-based protein profiling-MudPIT method; type: functional, organism-based; design: dose 16 mg/kg; procedure, shortened: as §3
Mus musculus [11] = assay: Change in mono-oleoylglycerol levels in intraperitoneally dosed C57B1/6J mouse brain by LC-MS; type: functional, organism-based
Procedure, shortened: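 Male C57Bl/6J mice given 4, 8, 16 or 40 mg kg^-1 i.p. in 4:1 PEG300:Tween80 at 4 μl g^-1, or vehicle, and killed after 4 h. Whole-brain lipids were quantified by LC-MS.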

Mus musculus [12] = assay: Inhibition of DPP8 in C57B1/6J mouse brain membrane at 16 mg/kg, ip after 4 hrs by competitive activity-based protein profiling-MudPIT method; type: functional, organism-based; design: dose 16 mg/kg; procedure, shortened: as §1
Mus musculus [13] = assay: Inhibition of MAGL in C57B1/6J mouse brain membrane at 16 mg/kg, ip after 0.5 hrs by competitive activity-based protein profiling method; type: functional, organism-based; design: dose 16 mg/kg
Procedure, shortened: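 Male C57Bl/6J mice (6-8 weeks, 20-26 g) given inhibitor i.p. in 4:1 v/v PEG300:Tween80 at 4 ul g^-1 (4-40 mg kg^-1); vehicle controls. Brain membrane proteomes (1 mg ml^-1 in PBS) labelled with FP-rhodamine (2 μM) for 30 min at room temperature. Readout by SDS-PAGE and in-gel fluorescence scanning, compared with vehicle.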

Mus musculus [14] = assay: Induction of hypothermia in C57B1/6J mouse at 16 mg/kg, ip; type: functional, organism-based; design: dose 16 mg/kg
Procedure, shortened: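 Male C57Bl/6J mice, 6-8 weeks, 20-26 g, given 16 mg kg^-1 i.p. in 4:1 v/v PEG300:Tween80 at 4 μl g^-1; vehicle controls received PEG300:Tween80 alone. Cannabinoid effects were scored in the tetrad test.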

Mus musculus [15] = assay: Inhibition of PAFAH-1Bb in C57B1/6J mouse brain membrane at 16 mg/kg, ip after 4 hrs by competitive activity-based protein profiling-MudPIT method; type: functional, organism-based; design: dose 16 mg/kg; procedure, shortened: as §3

O=C(Oc1ccc([N+](=O)[O-])cc1)N1CCC(C(O)(c2ccc3c(c2)OCO3)c2ccc3c(c2)OCO3)CC1
> 80%: inhibition in vivo at 16 mg/kg (Mus musculus [3])
active: Activity (Mus musculus [4]) | inhibition (Mus musculus [13]) | Activity (Mus musculus [14])
inactive: inhibition [1] | inhibition (Mus musculus [2]) | Activity (Mus musculus [5]) | inhibition (Mus musculus [6]) | inhibition (Mus musculus [7]) | Activity (Mus musculus [8]) | inhibition (Mus musculus [9]) | inhibition (Mus musculus [10]) | Activity (Mus musculus [11]) | inhibition (Mus musculus [12]) | inhibition (Mus musculus [15])
